Laboratory results: ChEMBL document CHEMBL4251707, “Stereochemical Structure Activity Relationship Studies (S-SAR) of Tetrahydrolipstatin” (ACS Med Chem Lett, 2018)

What was measured:
Format in all cases: cell-based
NCI-H460 = test: Cytotoxicity against human H460 cells assessed as reduction in cell viability after 72 hrs by MTT assay; settings: NCI-H460, 72 h
Outline: (§1)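 Cells plated at 5 × 10^3 cell/well and grown 12 to 16 h, then exposed to compound for 72 h over 0.1 nM to 100 μM, with untreated wells as controls. Viability was read by MTT as absorbance at 570 nm.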

MDA-MB-231 [1] = test: Cytotoxicity against human MDA-MB-231 cells assessed as reduction in cell viability after 72 hrs by MTT assay; settings: MDA-MB-231, 72 h; outline: as §1
MCF7 = test: Cytotoxicity against human MCF7 cells assessed as reduction in cell viability after 72 hrs by MTT assay; settings: MCF7, 72 h; outline: as §1
MDA-MB-231 [2] = test: Cytotoxicity against human MDA-MB-231 cells assessed as reduction in cell viability

Structure (SMILES) | IC50 (NCI-H460) [µM] | IC50 (MDA-MB-231 [1]) [µM] | IC50 (MCF7) [µM] | IC50 (MDA-MB-231 [2]) [µM]
CCCCCCCCCCC[C@@H](C[C@H]1OC(=O)[C@@H]1CCCCCC)OC(=O)[C@@H](CC(C)C)NC=O | > 100 | > 100 | > 100 | 
CCCCCCCCCCC[C@H](C[C@H]1OC(=O)[C@@H]1CCCCCC)OC(=O)[C@H](CC(C)C)NC=O | > 100 | > 100 | > 100 | 
CCCCCCCCCCC[C@H](C[C@@H]1OC(=O)[C@H]1CCCCCC)OC(=O)[C@H](CC(C)C)NC=O | > 100 | > 100 | > 100 | 
CCCCCCCCCCC[C@@H](C[C@H]1OC(=O)[C@@H]1CCCCCC)OC(=O)[C@H](CC(C)C)NC=O | > 100 | > 100 | > 100 | 
CCCCCCCCCCC[C@H](C[C@H]1OC(=O)[C@@H]1CCCCCC)OC(=O)[C@@H](CC(C)C)NC=O | > 100 | > 100 | > 100 | 
CCCCCCCCCCC[C@@H](C[C@@H]1OC(=O)[C@H]1CCCCCC)OC(=O)[C@@H](CC(C)C)NC=O | > 100 | > 100 | > 100 | 
CCCCCCCCCCC[C@H](C[C@@H]1OC(=O)[C@H]1CCCCCC)OC(=O)[C@@H](CC(C)C)NC=O | > 100 | > 100 | > 100 | 
CC[C@@]1(O)C(=O)OCc2c1cc1n(c2=O)Cc2cc3ccccc3nc2-1 [CAMPTOTHECIN] | 0.11 | 0.54 | 0.16 | 
CCCCCCCCCCC[C@@H](C[C@@H]1OC(=O)[C@H]1CCCCCC)OC(=O)[C@H](CC(C)C)NC=O [ORLISTAT] | > 100 | > 100 | > 100 | 13
